Experimental data of several laboratories.
Protocols differ between the studies behind these lines.

Structure (SMILES) | host | medium | route | dose | notes | quantity | value
Cc1nc2ccc(OCc3ccc(C(F)(F)F)cc3)cc2[nH]1 | male BALB/c mouse | plasma | oral | 10 mg/kg |  | Vd/F | 7.35 L/kg
NCc1cc2c(cc1F)C(=O)N(C1CCC(=O)NC1=O)C2 (centres unmarked) | male CD-1 mouse | plasma | intravenous | 1 mg/kg |  | Vd | 6.5 L/kg
C[C@@H]1COCCN1c1cc(=O)n2c(n1)N(Cc1cncc(Cl)c1)[C@H](C(F)(F)F)CC2 | C57BL/6 mouse | plasma | intraperitoneal | 10 mg/kg | single dose | Vd | 7.05 L/kg
CCCC[C@@H](NC(=O)[C@@H](Cc1cn(C(=O)OC)c2ccccc12)NC(=O)[C@H](CC(C)(C)C)NC(=O)N1[C@H](C)CCC[C@@H]1C)C(=O)O | male CD-1 mouse | plasma | intravenous | 3 mg/kg |  | Vd | 6.6 L/kg
COCC(=O)N1CCc2[nH]c3c(Cl)c(Cl)ccc3c2[C@@H]1C | C57BL/6 mouse | blood | intravenous | 1 mg/kg |  | Vd | 1.23 L/kg
O=C1CCC(N2Cc3cc(CO)c(F)cc3C2=O)C(=O)N1 (centres unmarked) | male CD-1 mouse | plasma | intravenous | 1 mg/kg |  | Vd | 2.8 L/kg
C=CCn1c(=O)c2cnc(Nc3ccc(N4CCN(C)CC4)cc3)nc2n1-c1ccc2c(n1)[C@@](O)(CC)CC2 | mouse | plasma | intravenous | 3 mg/kg |  | Vd | 3.4 L/kg
CC(C)[C@@H](CS(=O)(=O)C(C)C)N1C(=O)[C@@](C)(CC(=O)O)C[C@H](c2cccc(Cl)c2)[C@H]1c1ccc(Cl)cc1 | FVB mouse | plasma | oral | 20 mg/kg | single dose | Vd/F | 12.2 L/kg
OCc1nc2ccc(NCc3ccc(C(F)(F)F)cc3)cc2[nH]1 | male BALB/c mouse | plasma | intravenous | 1 mg/kg |  | Vd | 4 L/kg
CC(C)(C)c1sc2ncnc(Oc3c(F)cccc3OC(F)(F)F)c2c1-c1ccc(Cl)cc1 | mouse | plasma | intravenous | 1 mg/kg |  | Vd | 1.3 L/kg
CN(C)C(=O)c1cc2cnc(Nc3ccc(-c4ccc5c(=O)cc(N6CCOCC6)oc5c4)cc3)nc2n1C1CCCC1.Cl | BALB/c mouse | plasma | oral | 20 mg/kg |  | Vd/F | 17.7 L/kg
